Data: ChEMBL document CHEMBL2177071, “The effect of Pro(2) modifications on the structural and pharmacological properties of endomorphin-2” (J Med Chem, 2012)

Columns and labels:
[1] = molecular target: T1, Mu-type opioid receptor (Rattus norvegicus, UniProt P33535); test: Agonist activity at mu opioid receptor in Wistar rat brain membranes after 60 mins by [35S]GTPgammaS binding assay; format: functional, cell membranes, Membrane
[2] = Half life in Wistar rat brain homogenate; format: ADME, tissue-based
Outline: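 Peptide incubated in crude rat brain membrane homogenate with a protein content of 4.7 mg/mL, and its disappearance followed over time. Half-life is calculated from pseudo-first-order kinetics. Means of at least three individual experiments ± SEM.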

[3] = molecular target: T1, Mu-type opioid receptor; format: cell membranes, Wistar, Membrane
[4] = molecular target: Delta-type opioid receptor (Rattus norvegicus) (UniProt P33533); test: (§1) Displacement of [3H][Ile5,6]deltorphin 2 from delta opioid receptor in Wistar rat brain membranes; format: cell membranes; details: Membrane
Delta-type opioid receptor (Rattus norvegicus), sequence (P33533 whole entry): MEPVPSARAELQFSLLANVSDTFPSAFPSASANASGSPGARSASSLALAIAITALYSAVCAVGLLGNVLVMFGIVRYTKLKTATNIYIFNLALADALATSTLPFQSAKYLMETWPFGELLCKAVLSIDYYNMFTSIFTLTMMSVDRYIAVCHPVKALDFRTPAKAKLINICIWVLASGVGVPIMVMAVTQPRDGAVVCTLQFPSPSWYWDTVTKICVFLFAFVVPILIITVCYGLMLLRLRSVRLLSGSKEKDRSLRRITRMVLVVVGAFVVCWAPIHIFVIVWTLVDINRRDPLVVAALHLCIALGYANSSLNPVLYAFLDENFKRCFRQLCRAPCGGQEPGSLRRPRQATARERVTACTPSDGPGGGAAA
Outline: (§2)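 Competitive displacement in crude rat brain membrane preparation, with the test peptide at a range of concentrations. Ki is calculated from EC50 by Cheng–Prusoff, Ki = EC50/(1+[ligand]/Kd), using Kd values from the literature. Means ± SEM, n ≥ 3.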

[5] = molecular target: Delta-type opioid receptor (Rattus norvegicus, UniProt P33533); test: as §1; format: cell membranes, Membrane; outline: as §2
Delta-type opioid receptor, sequence (P33533 whole entry): as above

T1 sequence (P33535 whole entry): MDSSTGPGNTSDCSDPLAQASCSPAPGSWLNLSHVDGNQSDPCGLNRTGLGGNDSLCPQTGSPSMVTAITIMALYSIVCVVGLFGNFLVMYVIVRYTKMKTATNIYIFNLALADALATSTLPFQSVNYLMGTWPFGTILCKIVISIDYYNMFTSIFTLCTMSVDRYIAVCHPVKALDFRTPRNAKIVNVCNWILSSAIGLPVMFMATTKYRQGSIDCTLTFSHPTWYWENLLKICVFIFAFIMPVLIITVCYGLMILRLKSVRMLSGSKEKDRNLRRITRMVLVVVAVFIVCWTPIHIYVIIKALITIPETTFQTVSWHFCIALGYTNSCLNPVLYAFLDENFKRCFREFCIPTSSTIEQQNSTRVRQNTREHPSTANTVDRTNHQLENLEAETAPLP

For `NC(=O)[C@H](Cc1ccccc1)NC(=O)[C@H](Cc1ccccc1)NC(=O)[C@@H]1C[C@@H](O)CN1C(=O)[C@@H](N)Cc1ccc(O)cc1`, the EC50 [1] was 0.066 µM, the half-life [2] was 17 min and the Ki [3] was 0.044 µM. The Activity [4] was “Dose-dependent effect” and the Ki [5] was over 10 µM.

With `NC(=O)[C@H](Cc1ccccc1)NC(=O)[C@H](Cc1ccccc1)NC(=O)[C@@H]1CC=C[C@@H]1NC(=O)[C@@H](N)Cc1ccc(O)cc1` the Activity [4] was “Dose-dependent effect” and the Ki [5] was over 10 µM.

In the case of `NC(=O)[C@H](Cc1ccccc1)NC(=O)[C@H](Cc1ccccc1)NC(=O)[C@H]1CC=CC[C@H]1NC(=O)[C@@H](N)Cc1ccc(O)cc1`, the half-life [2] is reported as over 1200 min, the Activity [4] is reported as “Dose-dependent effect” and the Ki [5] is reported as 1.03 µM.

Molecule `NC(=O)[C@H](Cc1ccccc1)NC(=O)[C@H](Cc1ccccc1)NC(=O)C[C@@H]1CCCN1C(=O)[C@@H](N)Cc1ccc(O)cc1` has an EC50 [1] of 0.845 µM, a half-life [2] of 34 min and a Ki [3] of 0.027 µM. For the same molecule, the Activity [4] was “Dose-dependent effect” and the Ki [5] was over 10 µM.

In the case of `NC(=O)[C@H](Cc1ccccc1)NC(=O)[C@H](Cc1ccccc1)NC(=O)[C@H]1CC=C[C@H]1NC(=O)[C@@H](N)Cc1ccc(O)cc1`, the half-life [2] is reported as over 1200 min, the Activity [4] is reported as “Dose-dependent effect” and the Ki [5] is reported as 9.93 µM.

In the case of `NC(=O)[C@H](Cc1ccccc1)NC(=O)[C@H](Cc1ccccc1)NC(=O)[C@@H]1CC=CC[C@@H]1NC(=O)[C@@H](N)Cc1ccc(O)cc1`, the Activity [4] is reported as “Dose-dependent effect” and the Ki [5] is reported as over 10 µM.

For `NC(=O)[C@H](Cc1ccccc1)NC(=O)[C@H](Cc1ccccc1)NC(=O)[C@@H]1CCCN1C(=O)[C@@H](N)Cc1ccc(O)cc1` [ENDOMORPHIN 2], the half-life [2] was 5.8 min and the Activity [4] was “Dose-dependent effect”.
